Shown are actives, neighbours in structure and some others; about 2.6% of the full set was active somewhere.
MEKK2mut PB1 HTS: signal of MEK5 binding to mutant human MEKK2 PB1 domain; bead flow cytometry, Alexa488-MEK5 binding to MEKK2 mutant; percent response, % at 10 µM; actives 0.35% (n = 290,000); in the data active means percent response above about 24%, passing the limit was not always enough
MEKK2wt PB1 HTS: raises or lowers MEK5 binding to wildtype human MEKK2 PB1 domain; binding response (% of control), % at 10 µM; actives 1.1% (n = 290,000); bead flow cytometry, Alexa488-MEK5 binding to MEKK2 WT; actives lie on both sides; in the data active means binding response below about 67% or above about 130%
MEKK3 PB1 HTS: MEKK3-MEK5 PB1 interaction, increase or decrease. Q99759. bead-based flow cytometry, Alexa488-MEK5 binding to MEKK3; actives lie on both sides; 0 = blocked by unlabeled MEK5, 100 = vehicle. binding response (% of control), % at 10 µM. actives 1.4% (n = 290,000). AID 1529;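 active means binding response more than 3 SD above or below the average of its plate-row segment, actives on both sides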;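 further: Alexa488 bead fluorescence after subtracting the streptavidin-only scavenger bead signal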
Target sequence (Q99759 whole entry, looked up): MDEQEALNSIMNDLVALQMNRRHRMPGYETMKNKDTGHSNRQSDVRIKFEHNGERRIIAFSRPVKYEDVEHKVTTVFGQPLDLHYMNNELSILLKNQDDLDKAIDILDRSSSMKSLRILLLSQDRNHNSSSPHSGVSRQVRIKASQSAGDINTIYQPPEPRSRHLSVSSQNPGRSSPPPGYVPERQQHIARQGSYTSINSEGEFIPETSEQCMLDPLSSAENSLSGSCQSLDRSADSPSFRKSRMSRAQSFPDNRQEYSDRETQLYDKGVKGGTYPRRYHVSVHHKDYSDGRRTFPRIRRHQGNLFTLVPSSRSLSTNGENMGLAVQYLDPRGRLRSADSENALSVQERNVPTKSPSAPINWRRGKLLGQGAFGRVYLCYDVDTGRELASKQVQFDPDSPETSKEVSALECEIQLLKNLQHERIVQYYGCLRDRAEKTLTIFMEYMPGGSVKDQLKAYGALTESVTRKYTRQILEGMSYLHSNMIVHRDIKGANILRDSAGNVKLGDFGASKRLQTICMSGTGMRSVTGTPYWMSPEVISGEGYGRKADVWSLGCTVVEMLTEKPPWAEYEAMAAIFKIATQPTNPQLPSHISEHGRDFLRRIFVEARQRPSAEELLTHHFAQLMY
Hep lipid drop: hepatic lipid droplet formation modulation | AML12 mouse hepatocytes, oleate lipid droplets, BODIPY imaging | inhibition, % at 6.5 µM | actives 0.4% (n = 240,000);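 active means lipid droplet intensity inhibited by at least 50%, with more than 500 cells counted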
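Test system: AML12 mouse liver cells; schedule: overnight exposure; technique: high-content imaging of BODIPY-stained droplets and DAPI nuclei; read-out: % inhibition of corrected integrated BODIPY droplet signal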
MEKK2wt confirm: raises or lowers MEK5 binding to wildtype human MEKK2, retest; shares compounds with MEKK3 PB1 HTS; bead flow cytometry, Alexa488-MEK5 binding to MEKK2 WT; actives lie on both sides; binding response (% of control), % at 10 µM; actives 2.4% (n = 5,900); in the data active means binding response below about 16% or above about 210%; inactive means in between
MEKK2mut confirm: signal of MEK5 binding to mutant human MEKK2, retest; shares compounds with MEKK3 PB1 HTS; bead flow cytometry, Alexa488-MEK5 binding to MEKK2 mutant; percent response, % at 10 µM; actives 2% (n = 5,900); in the data active means percent response mostly above about 71%, no sharp cut-off; inactive means mostly below about 38%;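 further: higher means compound restores mutant binding toward wildtype level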
MEKK3-MEK5 inh: MEKK3-MEK5 PB1 inhibition, single concentration confirmation. binding response (% of control), % at 10 µM. actives 1.8% (n = 5,900). shares compounds with MEKK3 PB1 HTS. bead flow cytometry, Alexa488-MEK5 binding to MEKK3; active compounds read low;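 active means binding response below 72% of control, or above a set upper limit, though filed actives all read lower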;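 further: 100% = DMSO only wells and 0% = binding blocked by excess unlabeled MEK5; lower values mean stronger disruption of MEK5 binding to MEKK3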
Active calls of the source: *; / = not tested or not shown; [ ] = dose if it differs, or a comment.

SMILES	MEKK2mut PB1 HTS	MEKK2wt PB1 HTS	MEKK3 PB1 HTS	Hep lipid drop	MEKK2wt confirm	MEKK2mut confirm	MEKK3-MEK5 inh
O=C(CNCc1ccccn1)Nc1ccc([N+](=O)[O-])cc1C(=O)Nc1ccccc1F	-3	99	102	0	/	/	/
CCN(CC)C(=O)CC(c1cc(OC)c(OC)c(OC)c1)c1c(OC)cc(OC)c2ccc(=O)oc12 (stereo not drawn)	2	151*	123	16	101	-6	100
Nc1ccc(-c2cc3ccccc3oc2=O)cc1	4	108	109	0	/	/	/
CC(C)N(C(=S)Nc1cccnc1)c1ccccc1	3	106	100	0	/	/	/
Cc1cc(C(=O)NC2=NCCS2)c2ccccc2n1	5	118	132*	6	105	5	106
Cc1ccc(-n2c(O)c(/C=N/NC(=O)C3COc4ccccc4O3)c3ccccc3c2=O)cc1 (stereo not drawn)	-1	100	103	4	/	/	/
CSCC[C@H](NC(=O)N1C[C@H]2C[C@@H](C1)c1cccc(=O)n1C2)C(=O)Nc1ccc(NC(C)=O)cc1	1	101	100	/	/	/	/
COc1ccc(N(C(=O)CNC(=O)c2cccs2)C(C(=O)NCC2CCCO2)c2ccccc2)cc1 (stereo not drawn)	-19	6.0*[inhibitor]	5.0*[inhibitor]	-5	105	4	104
O=C(Cn1c2c(c(=O)n3ncnc13)CCC2)N/N=C/c1cccs1	-2	94	94	-7	/	/	/
Cn1c(NCC(O)c2ccccc2)nc2c1c(=O)n(Cc1ccc(Cl)c(Cl)c1)c(=O)n2C (stereo not drawn)	-7	96	97	/	/	/	/
COC(=O)[C@H](Cc1ccccc1)NC(=O)NCc1cccs1	13	105	104	1	/	/	/
CCN1CCN(c2nc(-c3ccccc3)nc3ccccc23)CC1	1	116	142*	16	118	15	104
Cc1noc(C)c1S(=O)(=O)Nc1ccc(C(=O)NC2CCCCC2)cc1	-32	33*[inhibitor]	20*[inhibitor]	/	101	6	103
COc1cc(NC(=O)CSc2nnc3c(C)cc4c(C)ccc(C)c4n23)c(C(=O)O)cc1OC	-4	108	113	-1	/	/	/
COc1ccc(Nc2nc(N3CCCCC3)c3ccccc3n2)cc1	14	136*	106	/	158	36	112
Cc1ccc(NC(=S)Nc2cccc3cnccc23)c(C)c1	-2	94	99	-12	/	/	/
Cn1nc(C(=O)NCC2CCCO2)c2ccccc2c1=O (stereo not drawn)	-5	86	82*[inhibitor]	1	103	1	102
CN(Cc1ccccc1)c1ccc([N+](=O)[O-])cc1C(=O)O	-6	96	105	7	/	/	/
CNC(=O)c1nn(-c2ccc(C)cc2)ccc1=O	25*	122	118	10	97	-7	98
O=c1c([N+](=O)[O-])c[nH]c2ccccc12	0	106	135*	-3	99	1	101
Cc1cc(C(=O)OC(C(=O)Nc2ccc(C)c(Cl)c2)c2ccccc2)c(C)o1 (stereo not drawn)	13	147*	105	1	127	10	103
CCOC(=O)CC(=O)CSc1nccc(-c2cccnc2)n1	-23	54	43*[inhibitor]	/	95	-8	97
C=C(C)C(=O)Nc1cccc(C2=NOC3(C2)C[C@@H](C(N)=O)N(C(=O)/C=C/C=C/C)C3)c1 (stereo partly drawn)	-37	70	68*[inhibitor]	-40	90	-46	86
COc1ccc(-n2c(C)cc(C(=O)COC(=O)Cc3n[nH]c(=O)c4ccccc34)c2C)cc1	-4	90	88	-9	/	/	/
Cc1ccc(NC(=O)CCC(=O)OCC(=O)c2ccc(Oc3ccc([N+](=O)[O-])cc3)cc2)cc1	0	108	144*	-32	101	1	104
SMILES	MEKK2mut PB1 HTS	MEKK2wt PB1 HTS	MEKK3 PB1 HTS	Hep lipid drop	MEKK2wt confirm	MEKK2mut confirm	MEKK3-MEK5 inh
COc1ccc(CCN2CCC(Nc3nc4ccccc4n3Cc3ccc(F)cc3)CC2)cc1	38*	150*	67	-62	179	33	102
CC(=O)OCC(=O)Nc1ccccc1OC(F)F	-7	96	101	6	/	/	/
CCOC(=O)c1sc(NC(C)=O)nc1-c1ccccc1	-20	-2.0*[inhibitor]	1.0*[inhibitor]	/	95	-4	95
FC(F)(F)c1cc(N2CCN(Cc3ccccc3)CC2)c2ccccc2n1	-13	84	75*[inhibitor]	6	95	-7	95
O=C(CCc1nnc2ccc(NCc3ccccc3)nn12)NC1CCCC1	9	102	102	1	/	/	/
CCn1c(CSc2nnc(-c3ccc4c(c3)OCO4)o2)nc2cc(S(=O)(=O)N(C)C)ccc21	-4	93	98	-1	/	/	/
FC(F)(F)c1cccc(NC(=S)N(CCCN2CCCC2)Cc2cccn2Cc2ccc(Cl)cc2)c1	6	243*	93	-13	259*	64	104
O=S1(=O)NC(=NCCOCCO)c2ccccc21	-2	102	100	4	/	/	/
O=C(NC1CCCCC1)C1CCCN(S(=O)(=O)c2cccc3cccnc23)C1 (stereo not drawn)	27	115	129*	2	106	6	104
Cc1ccccc1OCc1nnc(SCC(=O)Nc2ccc3nc(SCC(=O)Nc4ccccc4)sc3c2)n1C	-3	90	87	2	/	/	/
CCN(CC)S(=O)(=O)c1ccc(OC)c(NC(=O)C(C)Oc2ccc3c(C)cc(=O)oc3c2)c1 (stereo not drawn)	0	107	145*	-21	103	3	105
CCOC(=O)c1ccc(NC(=O)Cn2nnc(-c3ccccc3)n2)cc1	11	134*	120	/	107	2	104
CCN(c1ccc(N=Cc2c(O)n(Cc3ccc(OC)cc3)c(=O)c3ccccc23)cc1)C(C)C	175*	/	56*[inhibitor]	29	98	-4	94
Cc1cc(C)cc(NC(=O)c2ccc(S(=O)(=O)C(F)F)cc2)c1	1	110	144*	-28	107	6	103
CN(C)CCN1C(=O)c2oc3ccccc3c(=O)c2C1c1cccc(Br)c1 (stereo not drawn)	-6	97	87	/	/	/	/
COC(=O)c1c(NC(=O)Cc2cccs2)sc2c1CCC(C)C2 (stereo not drawn)	1	97	104	-10	/	/	/
Cc1cc(=O)n2nc(N3CCC(C(=O)NCc4ccc(Cl)cc4)CC3)sc2n1	3	103	105	1	/	/	/
COc1ccc(-c2csc(NC(=S)NC(=O)c3ccco3)n2)cc1	-15	87	93	-13	/	/	/
COc1cc(NC2c3ccccc3C(=O)N2Cc2ccccc2Cl)cc(OC)c1 (stereo not drawn)	29	116	135*	8	97	-1	96
COc1ccccc1CNC(=O)C1CCN(S(=O)(=O)c2ccc3c(c2)OCCCO3)CC1	1	99	93	-3	/	/	/
Cc1ccc(/C=N/NC(=O)c2ccco2)cc1	-25	78	63	1	/	/	/
C/C(=C\c1ccccc1)CN1CCC(C(=O)N2CCCCC2)CC1	3	109	138*	6	104	4	102

From PubChem
